Source: PubChem (The Scripps Research Institute Molecular Screening Center)
Most compounds without a hit are left out; they make up all but 0.55% or so of the library.
OXTR potentiate – human OXTR potentiators, primary screen, fluorescence, CHO-OTR cells, Fluo-8 calcium | Fluo-8 calcium fluorescence, potentiator mode; 0% = oxytocin EC15, 100% = EC100 | Oxytocin receptor (Homo sapiens), P30559 | 320,000 tested, 0.061% active | activation, % at 3 µM;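 active = activation above that plate's cutoff, the mean activation of tested compounds plus 3 SD, cut at about 6.6% in these data, passing the limit was not always enough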;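 note: 100% uses oxytocin at 75 nM as the full agonist control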
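Replication – single well per compound, singlicate · Assay system – CHO cell line stably expressing human OTR · Timing – 6 min pre-incubation, 100 s read · Measure – normalized max/min fluorescence ratio, % activation · Doses – 3.0 µM, one dose · Detection – Fluo-8 calcium dye fluorescence · Probe or stimulus – oxytocin near EC15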
OXTR agonist – human OXTR agonists, primary screen, fluorescence, CHO-OTR cells, Fluo-8 calcium | Oxytocin receptor (Homo sapiens), P30559 | Fluo-8 calcium fluorescence; normalized: DMSO 0%, oxytocin 100% | activation, % at 3 µM | 320,000 tested, 0.32% active | AID 2435, 2010;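 active = activation above the mean of all tested compounds plus 3 SD, cutoff set per screening run, cut at about 20% in these data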;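 note: peak over basal fluorescence ratio from a 100 s FLIPR kinetic read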
TRPML3 agonist – human TRPML3 channel agonists, primary screen, cell-based, HEK293 TRPML3-YFP, Fluo-8 calcium fluorescence, 3 µM | Mucolipin-3 (Homo sapiens), Q8TDD5 | 100% = the carbachol control signal | activation, % at 3 µM | 220,000 tested, 0.29% active | AID 1448, 2008;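 active = activation above its plate's cutoff, the mean activation of the plate's test wells plus 3 SD, cut at about 12% in these data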;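 note: 0% = DMSO only wells and 100% = carbachol wells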
Target sequence (Q8TDD5 whole entry, looked up): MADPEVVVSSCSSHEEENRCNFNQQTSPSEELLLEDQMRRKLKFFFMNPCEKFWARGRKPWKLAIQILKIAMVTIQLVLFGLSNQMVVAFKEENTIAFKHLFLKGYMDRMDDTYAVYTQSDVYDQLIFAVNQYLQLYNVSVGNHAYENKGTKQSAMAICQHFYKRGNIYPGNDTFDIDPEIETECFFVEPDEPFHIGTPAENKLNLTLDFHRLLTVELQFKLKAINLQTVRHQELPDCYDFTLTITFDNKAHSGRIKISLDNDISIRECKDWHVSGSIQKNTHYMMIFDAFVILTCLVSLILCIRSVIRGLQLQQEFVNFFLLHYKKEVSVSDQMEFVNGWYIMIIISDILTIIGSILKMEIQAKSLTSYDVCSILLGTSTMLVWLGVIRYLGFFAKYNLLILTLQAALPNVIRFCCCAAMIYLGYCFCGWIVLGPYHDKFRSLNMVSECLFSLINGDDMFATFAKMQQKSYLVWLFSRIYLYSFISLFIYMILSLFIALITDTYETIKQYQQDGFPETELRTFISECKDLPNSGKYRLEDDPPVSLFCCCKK
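Material: HEK293 cells stably carrying human TRPML3-YFP; compound dosing: single dose, 3 µM final nominal compound, 0.3% DMSO final; incubation: 1-h 37 °C dye load, 5-s basal, 120-s post-compound reads; technique: Fluo-8 intracellular calcium fluorescence, excitation 470-495 nm, emission 515-575 nm; read-out basis: percent activation from peak-to-basal fluorescence ratio, scaled between DMSO and carbachol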
V1aR counter – agonists of human V1a receptor, primary screen, counter-screen for OXTR agonist project, fluorescence, CHO-V1R cells; Vasopressin V1a receptor (Homo sapiens), P37288; Fluo-8 calcium fluorescence, agonist mode; 0% DMSO, 100% 3 nM vasopressin; activation, % at 3 µM; 320,000 tested, 0.25% active;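 active = activation above the mean activation of all tested compounds plus 3 SD, per screening run, cut at about 20% in these data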;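 note: signal is peak over basal fluorescence ratio across a 100 second FLIPR read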
zfTRPN1 agonist – zebrafish TRPN1 channel agonists, primary screen, cell-based, HEK293, calcium fluorescence; 220,000 tested, 0.18% active; activation, % at 3 µM; transient receptor potential cation channel N1 (TRPN1/NompC), Danio rerio; HEK293 zebrafish TRPN1-YFP, Fluo-8 calcium fluorescence; 100% = response to 87 µM carbachol;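 active = activation above its plate's cutoff, the mean activation of test wells on that plate plus 3 SD, cut at about 19% in these data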;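 note: 0% = DMSO alone and 100% = 87 µM carbachol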
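Control set: carbachol 87 µM as high control, DMSO as low control; system: HEK293 stable line with zebrafish TRPN1-YFP; read-out: % activation versus carbachol response; detection: intracellular calcium fluorescence with Fluo-8; doses: single test compound dose, 3 µM nominal, 0.3% DMSO; schedule: dye 1 h 37 °C plus 30 min RT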
The depositor's hits bear a star; . = no result given.

SMILES	OXTR potentiate	OXTR agonist	TRPML3 agonist	V1aR counter	zfTRPN1 agonist
O=C(COc1ccc(Cl)cc1)Nc1ncc([N+](=O)[O-])s1	.	.	20*	.	30*
CCC(=O)Nc1cccc(NC(=S)NC(=O)Cc2ccccc2)c1	-13	2	0	4	0
Cc1nc(-c2ccc(NC(=O)c3ccccc3C)cc2)cs1	-3	1	2	2	4
COC(=O)c1ccc(NC(=O)Nc2ccc(F)cc2F)cc1	-2	3	5	7	7
Cc1cc(C)nc(/N=C(\N)Nc2ccc(OCCC(C)C)cc2)n1	-25	50*	.	48*	.
COc1ccc(C(C(=O)NC2CCCC2)N(CC2CCCO2)C(=O)Cc2cccs2)cc1OC (configuration not stated)	0	-1	0	1	-1
O=C(Nc1ncc(S(=O)(=O)c2ccc([N+](=O)[O-])cc2)s1)c1ccccc1F	-8	33*	4	41*	6
N#CC(C#N)=C1C=C2C=C(N3CCOCC3)CCC2CC1 (configuration not stated)	.	.	74*	.	169*
CCC(C(=O)NCc1cccnc1)n1nc(C)n2c(cc3occc32)c1=O (configuration not stated)	-2	-1	.	1	.
O=C(CCCCCN1C(=O)[C@@H]2Cc3ccccc3CN2C1=O)Nc1cccc(F)c1	-12	9	.	15	.
COc1cccc(NC(=S)NC(=O)Cc2ccc(Cl)cc2)c1	-19	25*	.	31*	.
O=C(Nc1ccc(Cl)cc1)Nc1ccc(N2CCOCC2)cc1	-14	2	1	3	3
COc1ccc(C(=O)NCc2ccc3c(c2)CCO3)cc1	-9	-1	0	-2	-2
CCCCc1ccc(N/C(N)=N/c2nc(C)cc(C)n2)cc1	-20	58*	80*	62*	109*
NC(=NCc1ccccc1)c1cccc([N+](=O)[O-])c1	-1	2	.	1	.
CN1CCC(N(C)S(=O)(=O)c2ccc(NC(=O)COc3ccc(F)cc3)cc2)CC1	-3	4	.	3	.
CCOC(=O)c1ccc(NC(=S)N2CCSC2c2ccc(Cl)cc2)cc1 (configuration not stated)	-12	38*	3	39*	5
O=C(/C=C/c1ccco1)OCC(=O)c1ccc(OC(F)F)cc1	-6	-2	.	1	.
CCOC(=O)CSc1nnc(CNC(=O)c2ccc([N+](=O)[O-])cc2)n1C	-13	0	0	1	0
O=C(Nc1cccc(-n2cnnn2)c1)c1ccoc1COc1ccc(Cl)cc1	-10	3	.	2	.
Cc1ccc(CSC(Nc2ccc(F)cc2)=C(C#N)C#N)cc1	-6	9	15*	9	25*
CCCC(C(=O)Nc1ccc(S(=O)(=O)N2CCOCC2)cc1)c1ccccc1 (configuration not stated)	-16	28*	.	20*	.
COc1ccc(/C(N)=N/OC(=O)CN(C)S(=O)(=O)c2ccc(C)cc2)cc1	.	.	84*	.	-1
COc1ccc(CCC(=O)O)cc1OC	6	2	1	1	1
CCOc1cccc(-c2c(C(=O)N/N=C(\C)c3cccs3)nnn2-c2nonc2N)c1	-11	36*	.	36*	.
SMILES	OXTR potentiate	OXTR agonist	TRPML3 agonist	V1aR counter	zfTRPN1 agonist
CCCN1C=CC(=C/C=C(\C#N)C(=O)OCC)C=C1	-15	62*	15*	49*	19*
COc1cc(/C=C2/SC(=S)N(Cc3ccccc3)C2=O)ccc1O	-5	28*	.	36*	.
Cc1ccc(C(=O)NNC(=S)NC(=O)c2ccc(Cl)cc2)cc1	-13	91*	83*	81*	143*
Fc1ccc(NC(=S)NNc2ncc(C(F)(F)F)cc2Cl)c(F)c1	-26	16	14*	15	23*
Cc1ccc(N2CC(C(=O)Nc3nnc(SCC(=O)N4CCOCC4)s3)CC2=O)cc1 (configuration not stated)	-5	0	.	1	.
Cc1cc(C)cc(N(CC(=O)N2CCC(C)CC2)S(=O)(=O)c2ccccc2)c1	-7	-2	8	-2	-2
NC(=O)c1ccc[n+]([C@H]2O[C@@H](COP(=O)([O-])OP(=O)(O)OC[C@H]3O[C@@H](n4cnc5c(N)ncnc54)[C@H](O)[C@@H]3O)[C@H](O)[C@@H]2O)c1	-22	51*	.	69*	.
O=C(Cc1ccc(Cl)cc1)Nc1ncc([N+](=O)[O-])s1	.	.	10	.	22*
O=C(Nc1cccc(Cl)c1)Nc1csc([N+](=O)[O-])c1	-8	17	12*	8	19*
CCc1ccc(C(C(=O)NC2CCCCC2)N(C(=O)CNC(=O)c2ccco2)c2cccnc2)cc1 (configuration not stated)	.	.	0	.	0
COc1ccc2cc(C(=O)N/N=C/c3sc4ccccc4c3O)ccc2c1	-13	36*	9	35*	14
CN1C(=CC=C2C=C(I)C(=O)C(I)=C2)C(C)(C)c2ccccc21	.	.	2	.	8
COc1ccc(C2SCCN2C(=S)Nc2cccc(C(F)(F)F)c2)cc1 (configuration not stated)	-14	39*	3	22*	6
Cc1cc(NC(=O)Nc2ccccc2F)ccc1Br	-17	4	4	3	9
O=C(C1CCCN(S(=O)(=O)c2cc(Cl)ccc2Cl)C1)N1CCOCC1 (configuration not stated)	-2	-1	.	1	.
O=S(=O)(/N=S1/CC=CCN1S(=O)(=O)c1ccccc1)c1ccccc1 (configuration not stated)	-15	29*	2	31*	0
COc1cc(/C=C/C(=O)OCC(=O)Nc2cc(C(F)(F)F)ccc2N2CCOCC2)ccc1O	-8	2	1	2	0
Cc1cc(C)c(OCC(=O)Nc2ccccc2N2CCOCC2)c(C)c1	-12	14	15*	18	24*
N#C/C(=C(/O)C(Cl)(Cl)Cl)c1nc2ccccc2[nH]1	-8	15	5	13	20*
OCCNCc1c(OCc2ccc(Cl)cc2)ccc2ccccc12	-20	30*	.	30*	.
Cc1cc(C)c2c(=O)n(CC(=O)Nc3ccc(Cl)cc3)sc2n1	-11	32*	5	30*	11
COc1cc(/C=C2/SC(=Nc3ccc(O)cc3)NC2=O)ccc1O	-10	2	2	2	2
